Assay type in all cases: functional
Experiment [1] deals with Streptococcus mutans. In words: Antibacterial activity against Streptococcus mutans ATCC 35668 after 24 hrs by microbroth dilution assay. Conditions: ATCC 35668, 24 h. In short, it runs like this:
(§1)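 EtOH stocks tested as a 2-fold series (200–0.78 μg/mL) mixed with an equal volume of overnight culture diluted to OD660 0.2. Medium was THB plus hemin 10 μg/mL and vitamin K 10 μg/mL. P. gingivalis was run anaerobically (N2/H2/CO2 80/10/10) and S. mutans aerobically. After 24 h at 37 °C growth was read visually; MIC was the lowest concentration without growth. Three independent experiments.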

Experiment [2] deals with Porphyromonas gingivalis. In words: Antibacterial activity against Porphyromonas gingivalis ATCC 33277 after 24 hrs by microbroth dilution assay. Conditions: ATCC 33277, 24 h. In short, it runs like this:
as §1

Experiment [3] has as its system Streptococcus mutans. Kind of experiment: Bactericidal activity against Streptococcus mutans ATCC 35668 after 3 days. Conditions: ATCC 35668, 72 h. In short, it runs like this: (§2)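 From microbroth wells without visible growth after 24 h, aliquots were spread on THB agar and incubated 3 days at 37 °C. MBC was the lowest concentration giving no colony formation. Three independent experiments.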

Experiment [4] relates to Porphyromonas gingivalis. Kind of experiment: Bactericidal activity against Porphyromonas gingivalis ATCC 33277 after 3 days. Conditions: ATCC 33277, 72 h. In short, it runs like this:
as §2

The MIC is the least concentration at which growth counts as inhibited. A higher MIC goes with weaker potency. One may read the MBC as the smallest concentration meeting the test's criterion for killing.

≈ marks a conversion by molar mass, not a printed value. Some results are limits rather than exact numbers.

Turning to `COc1c(CC=C(C)C)c(O)cc2c1[C@@H]1Oc3c(ccc(O)c3CC=C(C)C)[C@@H]1CO2`, the MIC with Streptococcus mutans [1] was 200 µg/mL (≈ 473 µM); with Porphyromonas gingivalis [2], 50 µg/mL (≈ 118 µM). Besides, the MBC was over 200 µg/mL against Streptococcus mutans [3] and 50 µg/mL (≈ 118 µM) in the experiment with Porphyromonas gingivalis [4].
Regarding `COc1c2c(cc3oc(=O)c4c5ccc(O)cc5oc4c13)OC(C)(C)CC2` [ISOGLYCYROL], the results for the MIC with Streptococcus mutans [1] and in the experiment with Porphyromonas gingivalis [2] were over 200 µg/mL and 200 µg/mL (≈ 546 µM), respectively. Further, the MBC in the experiment on Streptococcus mutans [3] was over 200 µg/mL; against Porphyromonas gingivalis [4], 200 µg/mL (≈ 546 µM).
In the experiment on Streptococcus mutans [1], `CC1(C)S[C@@H]2[C@H](NC(=O)Cc3ccccc3)C(=O)N2[C@H]1C(=O)O` [PENICILLIN G] returned an MIC of 0.05 µg/mL (≈ 0.15 µM). Besides, the MBC with Streptococcus mutans [3] turned out to be 1.56 µg/mL (≈ 4.67 µM).
In turn, `CN(C)[C@@H]1C(O)=C(C(N)=O)C(=O)[C@@]2(O)C(O)=C3C(=O)c4c(O)cccc4[C@@](C)(O)[C@H]3C[C@@H]12` [TETRACYCLINE] gave an MIC in the experiment on Porphyromonas gingivalis [2] of 1.56 µg/mL (≈ 3.51 µM). Moreover, the MBC against Porphyromonas gingivalis [4] is 12.5 µg/mL (≈ 28.1 µM).
Take `COc1c(CC=C(C)C)c(O)cc2c1C[C@H](c1ccc(O)c(CC=C(C)C)c1O)CO2` [LICORICIDIN]: the results for the MIC in the experiment on Streptococcus mutans [1] and in the experiment with Porphyromonas gingivalis [2] were 12.5 µg/mL (≈ 29.4 µM) and 3.12 µg/mL (≈ 7.36 µM), respectively. Also, the MBC against Streptococcus mutans [3] was 25 µg/mL (≈ 58.9 µM); against Porphyromonas gingivalis [4] it was 3.12 µg/mL (≈ 7.36 µM).
On to `COc1c(CC=C(C)C)c(O)cc2c1C[C@H](C1=CC(=O)C(O)=C(CC=C(C)C)C1=O)CO2`, for which the MIC against Streptococcus mutans [1] was over 200 µg/mL; with Porphyromonas gingivalis [2], 25 µg/mL (≈ 57 µM). For the same molecule, the MBC against Streptococcus mutans [3] is over 200 µg/mL; with Porphyromonas gingivalis [4], 25 µg/mL (≈ 57 µM).
Turning to `COc1c(CC=C(C)C)c(O)cc2c1C[C@H](c1ccc3c(c1O)C=CC(C)(C)O3)CO2`, the MIC with Streptococcus mutans [1] and with Porphyromonas gingivalis [2] was 12.5 µg/mL (≈ 29.6 µM) in each case. The MBC in the experiment on Streptococcus mutans [3] and in the experiment with Porphyromonas gingivalis [4] was 12.5 µg/mL (≈ 29.6 µM) each time.
As to `COc1cc2occ(-c3ccc(O)cc3)c(=O)c2c(O)c1CC=C(C)C` [GANCAONIN G], the values for the MIC with Streptococcus mutans [1] and in the experiment with Porphyromonas gingivalis [2] were over 200 µg/mL and 200 µg/mL (≈ 568 µM), respectively. Further, the MBC with Streptococcus mutans [3] was over 200 µg/mL; in the experiment with Porphyromonas gingivalis [4] it was 200 µg/mL (≈ 568 µM).
Turning to `COc1c2c(cc3c1C[C@H](c1ccc(O)c(CC=C(C)C)c1O)CO3)OC(C)(C)C=C2`, the minimum inhibitory concentration (MIC) was determined as 25 µg/mL (≈ 59.2 µM) in the experiment on Streptococcus mutans [1] and 6.25 µg/mL (≈ 14.8 µM) in the experiment on Porphyromonas gingivalis [2]. Also, the results for the MBC against Streptococcus mutans [3] and in the experiment with Porphyromonas gingivalis [4] were over 200 µg/mL and 6.25 µg/mL (≈ 14.8 µM), respectively.
Take `COc1c(CC=C(C)C)c(O)cc2c1C[C@H](c1ccc(O)c3c1OC(C)(C)C=C3)CO2`: the MIC in the experiment on Streptococcus mutans [1] and against Porphyromonas gingivalis [2] was 6.25 µg/mL (≈ 14.8 µM) in each case. Moreover, the MBC with Streptococcus mutans [3] and in the experiment with Porphyromonas gingivalis [4] was 6.25 µg/mL (≈ 14.8 µM) in each case.

The values above are taken from ChEMBL document CHEMBL3124836, “Pyrano-isoflavans from Glycyrrhiza uralensis with antibacterial activity against Streptococcus mutans and Porphyromonas gingivalis” (2014).
